Rows were chosen to be rich in hits. Some 2.6% of all compounds tested hit in one or more screens of this group.
HTRA1 inh = blocks human HTRA1 serine peptidase; Q92743; recombinant HTRA1, FP-rhodamine activity-based probe, fluorescence polarization; inhibition, % at 5.96 µM; 340,000 compounds, 0.5% hits; AID 504803; in the data active = inhibition above about 36%;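 also: 0% = enzyme with DMSO and 100% = wells lacking enzyme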
SIAE inh = human SIAE inhibition, primary screen | Q9HAT2 | SIAE FP-Rh probe binding, fluorescence polarization | inhibition, % at 9.66 µM | 370,000 compounds, 0.69% hits;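 active = inhibition above a cutoff: mean of compounds within the control limits plus 3 SD of those, cut at about 17% in these data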;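 also: 0% = plate median of compound wells and 100% = probe without SIAE protein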
Target sequence (Q9HAT2 whole entry, looked up): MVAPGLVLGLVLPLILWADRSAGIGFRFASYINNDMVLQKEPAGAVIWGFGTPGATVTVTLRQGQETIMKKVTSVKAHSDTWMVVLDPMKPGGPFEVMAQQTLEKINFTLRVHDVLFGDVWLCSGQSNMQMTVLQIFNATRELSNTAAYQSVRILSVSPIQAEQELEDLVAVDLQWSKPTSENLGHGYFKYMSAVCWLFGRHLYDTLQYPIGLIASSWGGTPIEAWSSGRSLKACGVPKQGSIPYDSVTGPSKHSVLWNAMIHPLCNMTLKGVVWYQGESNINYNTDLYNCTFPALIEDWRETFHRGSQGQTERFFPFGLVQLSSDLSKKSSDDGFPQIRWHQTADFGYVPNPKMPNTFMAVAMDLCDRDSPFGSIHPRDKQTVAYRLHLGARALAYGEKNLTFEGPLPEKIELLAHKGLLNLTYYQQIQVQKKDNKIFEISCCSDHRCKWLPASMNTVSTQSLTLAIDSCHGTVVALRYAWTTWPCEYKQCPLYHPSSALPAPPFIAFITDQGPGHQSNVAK
TCR-CD3 inh = blocks the human TCR-CD3 interaction; TAMRA-labeled TCR probe fluorescence, biochemical; inhibition, % at 9.4 µM; 360,000 compounds, 0.37% hits; in the data active = inhibition above about 19%;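 also: recombinant mutant TCR 2C K166C tagged with TAMRA read by polarization; 0% = receptor in buffer alone and 100% = receptor with positive control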
PRMT1 FP inh = PRMT1 (human) inhibition, primary screen; recombinant PRMT1, activity-based probe fluorescence polarization; Q99873; 370,000 compounds, 1.3% hits; inhibition, % at 2.79 µM;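 active = inhibition above about 21% made by adding two undisclosed values, limit read from the data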
ABHD4 inh = inhibits mouse alpha/beta hydrolase domain 4 | Q8VD66 | purified mABHD4, FP-Rh probe fluorescence polarization | inhibition, % at 8.92 µM | 370,000 compounds, 0.54% hits | AID 720543;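 active = inhibition exceeding the mean over every tested compound plus 3 SD, cut at about 30% in these data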;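 also: 0% = plate median of compound wells and 100% = S159A mutant with DMSO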
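Assay system: mABHD4 protein; medium: HEPES pH 7.0, NaCl, Pluronic buffer; dosing: 8.92 µM, single dose; schedule: 45 min + 60 min at 25 °C; signal: FP readout, ex 525 nm / em 598 nm; read-out: normalized percent inhibition of probe labeling; repeats: single replicate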
HTRA1 inh conf = confirmation of human HTRA1 inhibitors | shares compounds with HTRA1 inh | recombinant HTRA1, FP-rhodamine activity-based probe, fluorescence polarization | AID 540248 | 1,600 compounds, 66% hits | inhibition, % at 5.96 µM;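 active = mean inhibition over three repeats above a set limit taken from the earlier primary screen, cut at about 37% in these data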;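 also: 0% = HTRA1 with DMSO and 100% = wells lacking HTRA1; inhibitors block probe binding so polarization drops and inhibition rises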
Numbers without * were called inactive.

Screening CCN=C1NN=C(c2ccc(C)cc2)CS1 returned HTRA1 inh -24.4, SIAE inh 2.3, TCR-CD3 inh -0.9, PRMT1 FP inh 18.7 and ABHD4 inh -0.7.
For O=C(O)CC/C(=C\c1ccccc1[N+](=O)[O-])c1nc2ccccc2s1 the results were HTRA1 inh 3.6, SIAE inh -9.8, TCR-CD3 inh 4.5, PRMT1 FP inh 1.5 and ABHD4 inh -1.3.
For N#CC1=C2N=C(N)c3ccccc3N2C2=C(C(=O)CCC2)C1c1ccccc1F (stereo not given) the results were HTRA1 inh 1.9, SIAE inh 4.8, TCR-CD3 inh -3.2, PRMT1 FP inh 4.3 and ABHD4 inh 6.4.
Screening CCc1ccc2[nH]c(=O)c(C3C(C#N)=C(N)Oc4c3ccc3cccnc43)cc2c1 (stereo not given) returned HTRA1 inh 81.8*, SIAE inh 8.6, TCR-CD3 inh 14.1, PRMT1 FP inh 2.5, ABHD4 inh 17.4 and HTRA1 inh conf 14.4.
`Nn1c(SCC(=O)NC2CCCCC2)nnc1-c1cc(-c2ccc(F)cc2)n[nH]1` gave SIAE inh -2.0, PRMT1 FP inh 0.9 and ABHD4 inh 3.2.
For Cc1cccc2sc(NNC(=O)c3ccc(S(=O)(=O)N4CCc5ccccc5C4)cc3)nc12 the results were HTRA1 inh 44.5*, SIAE inh 12.6, TCR-CD3 inh 4.8, PRMT1 FP inh -5.0, ABHD4 inh 4.5 and HTRA1 inh conf 33.4.
For O=C(c1cccc(S(=O)(=O)Nc2ccc(F)cc2)c1)N1CCOCC1 the results were HTRA1 inh -2.3, SIAE inh 2.0, TCR-CD3 inh -0.2, PRMT1 FP inh -2.4 and ABHD4 inh -2.2.
COc1ccc(OC)c(CN2C(=O)CCCCC2(C)c2nnnn2C2CCCC2)c1 (stereo not given) was read as SIAE inh -3.5, PRMT1 FP inh -0.3 and ABHD4 inh 2.2.
For Cc1cc(C)n2c(Nc3ccc4c(c3)OCCO4)c(-c3ccccn3)nc2n1 the results were SIAE inh 7.9, TCR-CD3 inh 6.2, PRMT1 FP inh 11.3 and ABHD4 inh 14.7.
For CCOC(=O)c1c2n(c3ccc(O)cc13)CCCCC2 the results were HTRA1 inh -8.2, SIAE inh 8.0, TCR-CD3 inh 6.5, PRMT1 FP inh -0.9 and ABHD4 inh 6.4.
For CC(C)N=c1scc(-c2ccco2)n1/N=C/c1ccc(O)c(O)c1 the results were HTRA1 inh 67.4*, SIAE inh -5.8, TCR-CD3 inh -1.8, PRMT1 FP inh 7.6, ABHD4 inh 36.3* and HTRA1 inh conf 57.8*.
Screening CC(=O)c1cc(-c2cccc(Cl)c2O)c(=O)n2c1CCC2 returned SIAE inh 2.0, PRMT1 FP inh -0.3 and ABHD4 inh -0.8.
`CC1(c2nnnn2C2CCCCC2)CCCC(=O)N1CCc1ccc(O)cc1` (stereo not given) gave SIAE inh 2.4, PRMT1 FP inh -1.4 and ABHD4 inh 1.6.
For Cn1nccc1C(=O)N/N=C/c1c(O)ccc2ccccc12 the results were HTRA1 inh 54.6*, SIAE inh 11.7, TCR-CD3 inh 12.6, PRMT1 FP inh 9.4, ABHD4 inh 4.6 and HTRA1 inh conf 54.2*.
Screening Cc1ccc(NC2=Nc3ccccc3N3C2=Nc2c(c(C)nn2-c2ccccc2)C3c2ccc(O)c(O)c2)cc1 (stereo not given) returned HTRA1 inh 37.0*, SIAE inh -35.6, TCR-CD3 inh -0.4, PRMT1 FP inh 1.4, ABHD4 inh -23.4 and HTRA1 inh conf 54.8*.
`CC(C)C(=O)NC(c1ccc(Cl)cc1Cl)c1ccc2cccnc2c1O` (stereo not given) gave HTRA1 inh 48.7*, SIAE inh 3.2, TCR-CD3 inh -11.3, PRMT1 FP inh 0.5, ABHD4 inh 8.7 and HTRA1 inh conf 46.8*.
For C[C@H]1COc2cc(Br)ccc2S(=O)(=O)N1Cc1cn(CCC2OCCCO2)nn1 the results were SIAE inh 5.3, PRMT1 FP inh -1.2 and ABHD4 inh 5.1.
Screening Clc1ccc(-c2nnc(Sc3nc4ccccc4o3)c3ccccc23)cc1 returned HTRA1 inh 137.1*, SIAE inh -1.3, TCR-CD3 inh 3.5, PRMT1 FP inh -3.7, ABHD4 inh -4.3 and HTRA1 inh conf -4.5.
Screening Cc1ccc(C(=O)N/C(=C\c2cn(C)c3ccccc23)C(=O)OCCN(C)C)cc1 returned HTRA1 inh 3.5, SIAE inh 3.1, TCR-CD3 inh -0.3, PRMT1 FP inh 0.2 and ABHD4 inh -0.8.
`Cn1c(N/N=C/c2c[nH]c3ccccc23)nc2ccccc21` gave HTRA1 inh 45.6*, SIAE inh 10.6, TCR-CD3 inh 2.0, PRMT1 FP inh -1.3, ABHD4 inh 22.0 and HTRA1 inh conf 26.9.
For COc1ccc(CNCC#Cc2ccc(C(F)(F)F)cc2)c(OC)c1 the results were SIAE inh 4.3, PRMT1 FP inh 0.2 and ABHD4 inh 0.6.
For O=C(COC(=O)c1ccc(O)cc1O)Nc1ccc2ccccc2c1 the results were HTRA1 inh -26.7, SIAE inh -27.9, TCR-CD3 inh -2.4, PRMT1 FP inh 5.3 and ABHD4 inh -19.2.
Cc1ccn2c(=O)nc(SCC(=O)N3CCC(Cc4ccccc4)CC3)nc2c1 was read as HTRA1 inh -5.9, SIAE inh -3.9, TCR-CD3 inh 7.8, PRMT1 FP inh -1.3 and ABHD4 inh 6.4.
COc1cc(/C=N/n2c(=S)[nH]nc(C)c2=O)cc([N+](=O)[O-])c1O was read as SIAE inh -3.4, TCR-CD3 inh -0.1, PRMT1 FP inh 0.1 and ABHD4 inh 5.0.
Screening CSc1n[nH]c(-c2cccs2)n1 returned SIAE inh -9.6, TCR-CD3 inh -0.7, PRMT1 FP inh -2.6 and ABHD4 inh 7.0.
CC1(C)C=Cc2c(c3c(c4c(=O)c(-c5ccc(O)cc5)coc24)OC(C)(C)CC3)O1 was read as HTRA1 inh 36.3*, SIAE inh -3.4, TCR-CD3 inh 6.9, PRMT1 FP inh 1.8, ABHD4 inh -0.1 and HTRA1 inh conf 19.7.
For O=S1(=O)c2c(NCc3ccco3)cccc2Oc2ccccc2CN1Cc1cn(Cc2cccc(F)c2)nn1 the results were SIAE inh -3.3, PRMT1 FP inh 0.6 and ABHD4 inh -4.3.
For CCCCCCCCN1C(=O)[C@@H](CC(=O)NCCCOC)C[C@@]2(C(=O)OC)C1=C[C@H](C1CCCC1)O[C@@H]2C the results were SIAE inh 3.4, TCR-CD3 inh 9.6, PRMT1 FP inh 1.1 and ABHD4 inh -0.6.
For Cc1ccnc(Nc2nc(-c3ccc(O)cc3O)cs2)c1 the results were HTRA1 inh 37.0*, SIAE inh 10.1, TCR-CD3 inh 8.1, PRMT1 FP inh 0.5, ABHD4 inh 19.0 and HTRA1 inh conf 44.4*.
For Cc1cc(N2CCN(C(=O)OC(C)(C)C)C[C@@H]2C)ccc1N1CCS(=O)(=O)CC1 the results were SIAE inh 4.0, TCR-CD3 inh -0.3, PRMT1 FP inh -0.2 and ABHD4 inh 3.3.
For CCN(CC)C(=O)c1ccc(-c2nnc(Nc3ccc(O)cc3)c3ccccc23)cc1 the results were HTRA1 inh 40.7*, SIAE inh 4.5, TCR-CD3 inh -10.7, PRMT1 FP inh 0.6, ABHD4 inh -5.2 and HTRA1 inh conf 25.5.
For Cc1ccccc1NCC(=O)N/N=C/c1ccc[nH]1 the results were SIAE inh 1.9, PRMT1 FP inh 0.9 and ABHD4 inh 0.1.

High-throughput results deposited in PubChem by The Scripps Research Institute Molecular Screening Center.
